Reference: ChEMBL document CHEMBL1240389, “In vitro and in vivo activities of the novel anticytomegalovirus compound AIC246” (Antimicrob Agents Chemother, 2010)
Activity calls are given as the source filed them. No cut-off for these calls is given here.

Assays:
Human betaherpesvirus 5 [1] = test: Antiviral activity against human cytomegalovirus AD169 infected in NHDF at 10 times EC50 treated postinfection and measured after 7 days by GFP-based fluorescent reduction assay
Human betaherpesvirus 5 [2] = test: Antiviral activity against human cytomegalovirus AD169 infected in NHDF at 11 uM treated after 57 hrs postinfection measured after 7 days by GFP-based fluorescent reduction assay; format: functional, organism-based
[3] = Cytotoxicity against HEL299 cells infected with human cytomegalovirus after 7 days by alamar blue assay; format: cell-based, HEL 299
Procedure, shortened: (§1)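 Fibroblasts seeded at 1.5 × 10⁴/well, incubated overnight, then given drug in 3-fold serial dilutions from 0.33 mM (DMSO constant 0.66%). After 7 days, alamarBlue added and fluorescence read; signal as % of untreated cell controls versus log concentration; CC50 from dose-response curves. At least three experiments with duplicates.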

[4] = Cytotoxicity against HLF infected with human cytomegalovirus after 7 days by alamar blue assay; conditions: HLF cells infected with human cytomegalovirus
Procedure, shortened: as §1

[5] = Cytotoxicity against human HS27 cells infected with human cytomegalovirus after 7 days by alamar blue assay; format: cell-based
Procedure, shortened: as §1

[6] = Cytotoxicity against human MRC5 cells infected with human cytomegalovirus after 7 days by alamar blue assay; format: cell-based
Procedure, shortened: as §1

[7] = Cytotoxicity against NHDF infected with human cytomegalovirus after 7 days by alamar blue assay; format: cell-based; conditions: NHDF cells infected with human cytomegalovirus
Procedure, shortened: as §1

[8] = Selectivity index, ratio of CC50 for HEL299 cells to EC50 for human cytomegalovirus infected in HEL299 cells; format: toxicity, cell-based, HEL 299; conditions: read-out: Selectivity Index
Procedure, shortened: (§2)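 SI = CC₅₀/EC₅₀ in the same fibroblast type. EC₅₀: GFP-expressing HCMV AD169, 3-fold dilutions, 7 days at 37°C, GFP units by CCD camera. CC₅₀ run in parallel: 1.5 × 10⁴ cells/well overnight, 3-fold dilutions from 0.33 mM (DMSO constant 0.66%), 7 days, alamarBlue fluorescence as % of untreated cells; ≥3 runs in duplicate.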

[9] = Selectivity index, ratio of CC50 for human MRC5 cells to EC50 for human cytomegalovirus infected in human MRC5 cells; format: toxicity, cell-based; conditions: MRC5 cells infected with human cytomegalovirus, read-out: Selectivity Index
Procedure, shortened: as §2

[10] = Selectivity index, ratio of CC50 for human HS27 cells to EC50 for human cytomegalovirus infected in human HS27 cells; format: toxicity, cell-based; conditions: HS27 cells infected with human cytomegalovirus, read-out: Selectivity Index
Procedure, shortened: as §2

Human betaherpesvirus 5 [11] = test: Antiviral activity against human cytomegalovirus infected in NHLF after 7 days by GFP-based fluorescent reduction assay; format: functional, organism-based; conditions: Human betaherpesvirus 5, 168 h
Procedure, shortened: (§3)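 Fibroblasts of the stated type (1.5 × 10⁴/well) infected with GFP-expressing recombinant AD169 (HCMV-GFP MOI 0.1 or RV-HG MOI 0.2 to 0.5). After adsorption the inoculum was replaced, with 3-fold serial compound dilutions at least in duplicate, and 7 days at 37°C. GFP units were read by CCD camera in PBS. EC₅₀ was derived from GFPU reduction versus untreated infected wells; at least triplicate runs.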

Human betaherpesvirus 5 [12] = test: Antiviral activity against human cytomegalovirus infected in NHDF after 7 days by GFP-based fluorescent reduction assay; format: functional, organism-based; conditions: Human betaherpesvirus 5, NHDF, 168 h
Procedure, shortened: as §3

Human betaherpesvirus 5 [13] = test: Antiviral activity against 0.1 MOI human cytomegalovirus AD169 infected in NHDF after 7 days by GFP-based fluorescent reduction assay; format: functional, organism-based; conditions: Human betaherpesvirus 5, AD169, NHDF, 168 h
Procedure, shortened: (§4)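 NHDF cells (1.5 × 10⁴/well) infected with GFP-expressing HCMV AD169 at the stated MOI (range 0.003 to 1 tested). After adsorption the inoculum was replaced, and compound was added in 3-fold serial dilutions, each at least in duplicate. Cells were incubated 7 days at 37°C, then GFP units were read by CCD camera in PBS. EC₅₀ was taken as the % GFPU reduction versus no-drug control. At least triplicate experiments.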

Human betaherpesvirus 5 [14] = test: Antiviral activity against human cytomegalovirus AD169 infected in NHDF assessed as inhibition of virus-induced cytopathic effect after 6 to 7 days by giemsa staining; format: functional, organism-based; conditions: Human betaherpesvirus 5, AD169, NHDF
Procedure, shortened: (§5)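 NHDF cells (1 × 10⁴/well) mixed with cell-free virus (MOI 0.03) or with infected-cell suspension (MOI 0.001 to 0.002). Compound was added from DMSO stocks in 2-fold serial dilutions, final 250 to 0.00005 μM, in duplicates. Plates were incubated 6 to 7 days at 37°C or until 100% CPE in virus control, then fixed and stained with Giemsa/formalin and scored microscopically. EC₅₀ is 50% CPE inhibition versus untreated infected control.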

Human betaherpesvirus 5 [15] = test: Antiviral activity against 0.3 MOI human cytomegalovirus AD169 infected in NHDF after 7 days by GFP-based fluorescent reduction assay; format: functional, organism-based; conditions: Human betaherpesvirus 5, AD169, NHDF, 168 h
Procedure, shortened: as §4

Human betaherpesvirus 5 [16] = test: Antiviral activity against human cytomegalovirus AD169 infected in NHDF at 20 uM treated after 33 hrs postinfection measured after 7 days by GFP-based fluorescent reduction assay; format: functional, organism-based
Human betaherpesvirus 5 [17] = test: Antiviral activity against human cytomegalovirus AD169 infected in NHDF assessed as inhibition of virus replication at 50 nM measured after 24 to 72 hrs of compound wash by fluorescence assay; format: functional, organism-based
Human betaherpesvirus 5 [18] = test: Antiviral activity against human cytomegalovirus isolate E16415S infected in NHDF assessed as inhibition of virus-induced cytopathic effect after 6 to 7 days by giemsa staining; format: functional, organism-based; conditions: Human betaherpesvirus 5, isolate E16415S
Procedure, shortened: (§6)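 Cell-associated virus (infected NHDF cells) used as inoculum, at MOI 0.001 to 0.002, mixed with uninfected NHDF (1 × 10⁴ to 3 × 10⁴ cells/well). Compound was added in 2-fold serial dilutions, final 250 to 0.00005 μM, in duplicates. Incubation was 6 to 7 days at 37°C, followed by Giemsa/formalin staining and visual CPE scoring. EC₅₀ is 50% CPE inhibition versus untreated infected control; at least two independent experiments.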

Human betaherpesvirus 5 [19] = test: Antiviral activity against human cytomegalovirus infected in human HS27 cells after 7 days by GFP-based fluorescent reduction assay; format: functional, organism-based; conditions: Human betaherpesvirus 5, HS27, 168 h
Procedure, shortened: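 GFP reduction assay run in HS27 foreskin fibroblasts instead of NHDF, infected with AD169-GFP; compounds in 3-fold serial dilutions, 7 days at 37°C, GFP units read by camera-based fluorescence detector after PBS exchange. EC50 from % GFPU reduction versus drug-free infected control; at least triplicate experiments.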

[20] = tested on: Human herpesvirus 5 strain AD169; test: Antiviral activity against ganciclovir-resistant human cytomegalovirus AD169 UL97 M460I infected in NHDF assessed as inhibition of virus-induced cytopathic effect after 6 to 7 days by giemsa staining; format: functional, organism-based; conditions: Human betaherpesvirus 5, UL97 M460I
Procedure, shortened: as §5

Human betaherpesvirus 5 [21] = test: Antiviral activity against ganciclovir-resistant human cytomegalovirus isolate 1947R infected in NHDF assessed as inhibition of virus-induced cytopathic effect after 6 to 7 days by giemsa staining; format: functional, organism-based; conditions: Human betaherpesvirus 5, isolate 1947R
Procedure, shortened: as §6

Human betaherpesvirus 5 [22] = test: Antiviral activity against human cytomegalovirus RV-HG infected in NHDF after 7 days by GFP-based fluorescent reduction assay; format: functional, organism-based; conditions: Human betaherpesvirus 5, RV-HG, 168 h
Procedure, shortened: (§7)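 Incubated 7 days at 37°C, medium swapped for PBS, GFP units read by CCD-camera fluorescence imager. EC50/EC90 from % GFPU reduction versus untreated infected wells by nonlinear regression; at least triplicate experiments.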

Human betaherpesvirus 5 [23] = test: Antiviral activity against human cytomegalovirus isolate 472 infected in NHDF assessed as inhibition of virus-induced cytopathic effect after 6 to 7 days by giemsa staining; format: functional, organism-based; conditions: Human betaherpesvirus 5, isolate 472, NHDF
Procedure, shortened: as §5

Human betaherpesvirus 5 [24] = test: Antiviral activity against 0.01 MOI human cytomegalovirus AD169 infected in NHDF after 7 days by GFP-based fluorescent reduction assay; conditions: Human betaherpesvirus 5, AD169, NHDF, 168 h
Human betaherpesvirus 5 [25] = test: Antiviral activity against 1 MOI human cytomegalovirus AD169 infected in NHDF after 7 days by GFP-based fluorescent reduction assay; format: functional, organism-based; conditions: Human betaherpesvirus 5, AD169, NHDF, 168 h
Procedure, shortened: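 NHDF cells (1.5 × 10⁴/well) infected with GFP-expressing HCMV AD169 at increasing MOI (0.003 to 1); after adsorption inoculum replaced, compound added in serial 3-fold dilutions, at least duplicate. 7 days at 37°C, medium swapped for PBS, GFP units read by CCD camera. EC₅₀ = 50% GFPU reduction versus no-drug virus control by nonlinear regression; at least triplicate experiments.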

Human betaherpesvirus 5 [26] = test: Antiviral activity against 0.003 MOI human cytomegalovirus AD169 infected in NHDF after 7 days by GFP-based fluorescent reduction assay; format: functional, organism-based; conditions: Human betaherpesvirus 5, AD169, NHDF, 168 h
Procedure, shortened: as §4

Human betaherpesvirus 5 [27] = test: Antiviral activity against human cytomegalovirus infected in HEL299 cells after 7 days by GFP-based fluorescent reduction assay; format: functional, organism-based; conditions: Human betaherpesvirus 5, HEL 299, 168 h
Procedure, shortened: as §3

Human betaherpesvirus 5 [28] = test: Antiviral activity against 0.03 MOI human cytomegalovirus AD169 infected in NHDF after 7 days by GFP-based fluorescent reduction assay; format: functional, organism-based; conditions: Human betaherpesvirus 5, AD169, NHDF, 168 h
Procedure, shortened: as §4

Human betaherpesvirus 5 [29] = test: Antiviral activity against human cytomegalovirus AD169 infected in NHDF assessed as inhibition of virus replication at 20 uM after 96 hrs by fluorescence assay; format: functional, organism-based
Human betaherpesvirus 5 [30] = test: Antiviral activity against ganciclovir-resistant human cytomegalovirus isolate E17251S infected in NHDF assessed as inhibition of virus-induced cytopathic effect after 6 to 7 days by giemsa staining; format: functional, organism-based; conditions: Human betaherpesvirus 5, isolate E17251S
Procedure, shortened: as §6

Human betaherpesvirus 5 [31] = test: Antiviral activity against human cytomegalovirus AD169 infected in NHDF after 7 days by GFP-based fluorescent reduction assay; format: functional, organism-based; conditions: Human betaherpesvirus 5, AD169, NHDF, 168 h
Procedure, shortened: as §7

Human betaherpesvirus 5 [32] = test: Antiviral activity against human cytomegalovirus Davis infected in NHDF assessed as inhibition of virus-induced cytopathic effect after 6 to 7 days by giemsa staining; format: functional, organism-based; conditions: Human betaherpesvirus 5, Davis
Procedure, shortened: as §5

Human betaherpesvirus 5 [33] = test: Antiviral activity against human cytomegalovirus Davis xenograft mouse model assessed as reduction of viral load at 10 to 100 mg/kg, po QD for 9 days measured post last dose; format: functional, organism-based
Procedure, shortened: (§8)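 NOD SCID mice (18 to 25 g) implanted subcutaneously (dorsoscapular) with Gelfoam sponges seeded with 1 × 10⁶ NHDF cells infected with strain Davis (MOI 0.03), bFGF-treated. From 4 h post-transplant, dosed orally by gavage once daily for 9 days in 2% DMSO/0.5% methylcellulose-PBS, 10 ml/kg. Implants then collagenase-digested; recovered cells titrated by plaque assay on NHDF (PFU/ml).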

Human betaherpesvirus 5 [34] = test: Antiviral activity against human cytomegalovirus Davis xenograft mouse model assessed as reduction of viral load administered via oral gavage QD for 9 days measured post last dose; format: functional; conditions: Human betaherpesvirus 5, Davis, 216 h
Procedure, shortened: as §8

CN(C)c1cccc2c(S(=O)(=O)Nc3ccc(NC(=O)C(C)(C)CO)cc3)cccc12
Activity (Human betaherpesvirus 5 [1]): Active | Activity (Human betaherpesvirus 5 [2]): inactive

Nc1nc(O)c2ncn(COC(CO)CO)c2n1 [GANCICLOVIR]
CC50 at 168 h [3]: > 333 µM | CC50 at 168 h [4]: > 333 µM | CC50 at 168 h [5]: > 333 µM | CC50 at 168 h [6]: > 333 µM | CC50 at 168 h [7]: > 333 µM | selectivity ratio [8]: > 139 | selectivity ratio [9]: > 202 | selectivity ratio [10]: > 1040

Nc1nc2c(ncn2COC(CO)CO)c(=O)[nH]1 [GANCICLOVIR]
EC50 (Human betaherpesvirus 5 [11]): 2070 nM | EC50 (Human betaherpesvirus 5 [12]): 1910 nM | EC50 (Human betaherpesvirus 5 [13]): 2210 nM | EC50 (Human betaherpesvirus 5 [14]): 4.3 µM | EC50 (Human betaherpesvirus 5 [15]): 6.51 µM | Activity (Human betaherpesvirus 5 [16]): Active | Activity (Human betaherpesvirus 5 [17]): Active | EC50 (Human betaherpesvirus 5 [18]): 1100 nM | EC50 (Human betaherpesvirus 5 [19]): 320 nM | EC50 [20]: 12 µM | EC50 (Human betaherpesvirus 5 [21]): 15 µM | EC50 (Human betaherpesvirus 5 [22]): 2330 nM | EC90 (Human betaherpesvirus 5 [22]): 18.3 µM | EC50 (Human betaherpesvirus 5 [23]): 5 µM | EC50 (Human betaherpesvirus 5 [24]): 680 nM | Activity (Human betaherpesvirus 5 [1]): Active | EC50 (Human betaherpesvirus 5 [25]): 5.26 µM | EC50 (Human betaherpesvirus 5 [26]): 990 nM | EC50 (Human betaherpesvirus 5 [27]): 2390 nM | EC50 (Human betaherpesvirus 5 [28]): 1740 nM | Activity (Human betaherpesvirus 5 [29]): Active | EC50 (Human betaherpesvirus 5 [30]): 14 µM | EC50 (Human betaherpesvirus 5 [31]): 1730 nM | EC90 (Human betaherpesvirus 5 [31]): 10.7 µM | EC50 (Human betaherpesvirus 5 [32]): 2700 nM

CC(C)[C@H](N)C(=O)OCC(CO)OCn1cnc2c(=O)[nH]c(N)nc21 (stereo partly drawn) [VALGANCICLOVIR]
inhibition (Human betaherpesvirus 5 [33]): Active | ED50 (Human betaherpesvirus 5 [34]): 16 mg/kg/day | ED90 (Human betaherpesvirus 5 [34]): > 100 mg/kg/day
